The list is not random: actives were taken first. Their share in the collection is about 1.8%.
NPY-Y2 antag: antagonists of human neuropeptide Y receptor Y2 | P49146 | inhibition, % at 2.7 µM | AID 793 | NPY-Y2 expressing cells, antagonist mode | hit rate 0.99% among 140,000; in the data active = inhibition above about 17%;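 note: 0% = vehicle with agonist challenge and 100% = reference antagonist with challenge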
NPY2 pot ag: potentiates or activates human NPY-Y2 receptor | cells expressing NPY-Y2, potentiator/agonist read-out | AID 1359 | hit rate 0.45% among 220,000 | activation, % at 3.6 µM; in the data active = activation above about 27%;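 note: cells stimulated with NPY near EC25 plus isoproterenol at EC100; 0% = vehicle plus submaximal agonist and 100% = vehicle plus saturating agonist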
NPY-Y1 antag: NPY-Y1 (human) receptor antagonism; hit rate 1% among 200,000; HEK293-CNG Y1 cells, membrane potential fluorescence; NPY at EC95, then isoproterenol; P25929; inhibition, % at 3.6 µM;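 active = inhibition above the campaign mean inhibition of all tested compounds plus 3 SD, cut at about 20% in these data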;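 note: 0% = DMSO wells given NPY plus isoproterenol and 100% = isoproterenol alone without NPY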
Target sequence (P25929 whole entry, looked up): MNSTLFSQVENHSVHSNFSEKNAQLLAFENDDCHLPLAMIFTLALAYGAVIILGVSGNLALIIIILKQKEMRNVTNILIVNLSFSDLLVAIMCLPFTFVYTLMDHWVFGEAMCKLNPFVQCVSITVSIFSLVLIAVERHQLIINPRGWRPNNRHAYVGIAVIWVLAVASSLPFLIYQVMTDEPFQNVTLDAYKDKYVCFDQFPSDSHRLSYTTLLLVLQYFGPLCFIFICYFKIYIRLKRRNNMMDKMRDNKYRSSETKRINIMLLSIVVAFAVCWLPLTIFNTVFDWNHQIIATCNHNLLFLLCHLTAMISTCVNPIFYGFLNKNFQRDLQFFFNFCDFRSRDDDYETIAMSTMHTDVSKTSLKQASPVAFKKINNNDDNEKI
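Test system: HEK293 cells co-expressing NPY Y1 receptor and cyclic-nucleotide gated channel; Also added: NPY (25 nM), isoproterenol (1 µM), Ro 20-1724 (25 µM); Compound dosing: one concentration, 3.6 µM, in 0.4% DMSO; Timing: dye 3 h, compound 60 min room temperature, stimulation 45 min; Technique: Membrane-potential fluorescent dye readout.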
NPY-Y1 PAM-ag: human NPY-Y1 potentiation or agonism, primary screen | activation, % at 3.6 µM | NPY-Y1 expressing cells, potentiator/agonist activation | hit rate 0.37% among 220,000; in the data active = activation above about 33%, passing the limit was not always enough;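 note: cells stimulated with NPY at EC10 then isoproterenol at EC100; 0% = low agonist plus stimulus and 100% = saturating agonist plus stimulus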
NPY-Y2 confirm: human NPY-Y2 potentiation or agonism, confirmation | shares compounds with NPY2 pot ag | cell-based NPY-Y2 potentiator/agonist assay | activation, % at 3.6 µM | hit rate 20% among 450; in the data active = activation above about 33%
NPY-Y1 counter: counter-screen for NPY-Y2 potentiators or agonists: NPY-Y1 potentiators or agonists. shares compounds with NPY2 pot ag. AID 1651. Y1 HEK293-CNG cells, membrane potential fluorescence. hit rate 20% among 450. activation, % at 3.6 µM; in the data active = activation above about 45%;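 note: cells stimulated with submaximal NPY then isoproterenol with phosphodiesterase inhibitor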
NPY-Y1 ag 2: counter-screen for NPY-Y2 potentiators: agonists of human NPY-Y1 | shares compounds with NPY2 pot ag | HEK293 Y1-CNGC, membrane potential fluorescence, agonism | activation, % at 3.6 µM | hit rate 37% among 450 | AID 1702;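 active = activation above the mean of DMSO-only control wells plus 3 SD, cut at about 18% in these data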;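 note: cells stimulated with 1 µM isoproterenol plus the PDE inhibitor Ro 20-1724; 0% = isoproterenol with DMSO and no NPY and 100% = 40 nM NPY; Y1 agonists lower the membrane potential dye signal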
CNGC inh: counter-screen for NPY-Y2 potentiators: inhibitors of CNG channel activity | shares compounds with NPY2 pot ag | HEK293-CNG parental, isoproterenol cAMP, membrane potential fluorescence | inhibition, % at 3.6 µM | hit rate 32% among 450 | AID 1703;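 active = inhibition above the control-well mean plus 3 SD of those wells, cut at about 22% in these data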;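 note: 0% = DMSO with isoproterenol and 100% = DMSO without isoproterenol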
NPY-Y2 ag 2: NPY-Y2 agonism, counter-screen for Y2 potentiators. shares compounds with NPY2 pot ag. HEK293 Y2/CNGC cells, membrane potential fluorescence, agonist mode. activation, % at 3.6 µM. hit rate 56% among 450. AID 1710;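 active = activation above the mean of solvent-only control wells plus 3 SD, cut at about 10% in these data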;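 note: cells stimulated by isoproterenol with no NPY added so direct agonism is tested; 0% = DMSO with isoproterenol alone and 100% = NPY at EC100 plus isoproterenol; agonism lowers probe fluorescence through less cAMP and CNG channel opening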
* = called active by the depositor; nt = not tested or not shown; ! = not active in a repeat.

SMILES	NPY-Y2 antag	NPY2 pot ag	NPY-Y1 antag	NPY-Y1 PAM-ag	NPY-Y2 confirm	NPY-Y1 counter	NPY-Y1 ag 2	CNGC inh	NPY-Y2 ag 2
CN1CCN(Cc2cc(C(C)(C)C)c(O)c(C(C)(C)C)c2)CC1	6	51*	0	77*	nt	nt	nt	nt	nt
O=C(c1ccc2c3c(cccc13)CC2)C1CCCN(CC2CC2)C1 (centres undefined)	nt	-12	18	-28	nt	nt	nt	nt	nt
O=C(CN1CC=C(c2ccccc2)CC1)NC(=O)NCc1ccccc1	nt	-17	12	-16	nt	nt	nt	nt	nt
CCOP(=O)(Cc1cc(C(C)=O)c(C)o1)OCC	nt	-2	nt	10	nt	nt	nt	nt	nt
Cc1cccc(N2CCc3c2nc2ccccc2c3N)c1	-1	68*!	1	-43	28	39	-18	1	23*
O=C1Nc2ccccc2/C1=C/c1nc2ccccc2c(=O)n1-c1ccc(O)cc1	nt	42*	nt	44	33*	44	29*	35*	33*
Cc1ccc(N)c(C(=O)c2ccccc2)c1	3	104*	-9	98*	nt	nt	nt	nt	nt
O=C1NC(=O)N(CC2CCCO2)C(=O)/C1=C/c1cccs1 (centres undefined)	nt	41*	nt	14	2	13	3	2	3
O=c1c2cc(Br)ccc2[nH]c(=S)n1-c1ccccc1	nt	0	-4	-7	nt	nt	nt	nt	nt
CC(=NCCC(c1ccccc1)c1ccccc1)c1c(O)n(C)c(=O)n(C)c1=O	16	2	-1	4	nt	nt	nt	nt	nt
